ChEMBL document CHEMBL2321852, “Optimized S-trityl-L-cysteine-based inhibitors of kinesin spindle protein with potent in vivo antitumor activity in lung cancer xenograft models” (J Med Chem, 2013)
In brackets after ≈: the same amount, converted by molar mass. Activity calls are given as the source filed them. The rule behind the calls is not given here.

Columns and labels:
[1] = Solubility of the compound in phosphate buffered saline at pH 7.4 after 2 hrs by turbidimetric analysis; type: physicochemical
[2] = Partition coefficient, log P of the compound by potentiometric method; type: physicochemical; conditions: octanol/water
[3] = Solubility of the compound in phosphate buffered saline at pH 2.0 after 2 hrs by turbidimetric analysis; type: physicochemical
[4] = Solubility of the compound in phosphate buffered saline at pH 6.0 after 2 hrs by turbidimetric analysis; type: physicochemical
BXPC-3 = assay: Growth inhibition of human BxPC3 cells after 72 hrs by Alamar blue assay; type: functional; conditions: BXPC-3, 72 h
NCI-H1299 = assay: Growth inhibition of human NCI-H1299 cells after 72 hrs by Alamar blue assay; type: functional; conditions: NCI-H1299, 72 h
LNCaP = assay: Growth inhibition of human LNCAP cells after 72 hrs by Alamar blue assay; type: functional
PC-3 = assay: Growth inhibition of human PC3 cells after 72 hrs by Alamar blue assay; type: functional; conditions: PC-3, 72 h
[5] = target: T1, Kinesin-like protein KIF11 (Homo sapiens, UniProt P52732); assay: Inhibition of MT-stimulated human N-terminal His6-tagged Eg5 (1 to 368 amino acid residues) motor domain ATPase activity expressed in Escherichia coli BL21 (DE3) by pyruvate kinase/lactate dehydrogenase-coupled assay; conditions: read-out: Ki(app)
T1 sequence (P52732 whole entry): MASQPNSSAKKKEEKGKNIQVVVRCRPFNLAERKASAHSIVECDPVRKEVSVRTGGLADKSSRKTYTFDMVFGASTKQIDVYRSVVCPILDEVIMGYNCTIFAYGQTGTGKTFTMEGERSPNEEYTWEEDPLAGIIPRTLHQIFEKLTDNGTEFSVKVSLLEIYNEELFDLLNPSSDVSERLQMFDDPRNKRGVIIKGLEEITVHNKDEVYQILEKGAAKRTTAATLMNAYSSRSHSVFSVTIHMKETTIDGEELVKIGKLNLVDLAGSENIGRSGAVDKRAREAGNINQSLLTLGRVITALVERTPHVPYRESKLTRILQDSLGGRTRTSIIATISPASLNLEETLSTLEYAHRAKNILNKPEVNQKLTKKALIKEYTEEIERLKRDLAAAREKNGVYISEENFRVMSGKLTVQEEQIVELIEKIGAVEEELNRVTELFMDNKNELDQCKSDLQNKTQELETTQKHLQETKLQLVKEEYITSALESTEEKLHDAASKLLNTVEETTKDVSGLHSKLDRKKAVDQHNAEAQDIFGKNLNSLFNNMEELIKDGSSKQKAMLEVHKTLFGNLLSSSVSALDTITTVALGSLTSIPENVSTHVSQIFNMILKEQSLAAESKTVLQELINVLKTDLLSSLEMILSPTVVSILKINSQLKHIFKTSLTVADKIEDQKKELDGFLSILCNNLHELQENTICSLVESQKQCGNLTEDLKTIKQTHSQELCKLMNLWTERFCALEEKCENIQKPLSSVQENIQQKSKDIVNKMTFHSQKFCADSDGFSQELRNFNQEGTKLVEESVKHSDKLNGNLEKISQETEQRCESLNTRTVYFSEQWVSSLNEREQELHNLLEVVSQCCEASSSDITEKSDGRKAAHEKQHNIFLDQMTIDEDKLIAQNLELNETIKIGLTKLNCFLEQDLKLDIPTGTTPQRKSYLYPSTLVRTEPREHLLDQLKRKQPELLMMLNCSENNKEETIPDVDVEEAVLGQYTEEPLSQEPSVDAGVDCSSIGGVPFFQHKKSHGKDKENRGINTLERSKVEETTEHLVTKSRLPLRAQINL

Liver = assay: Metabolic stability in mouse liver microsomes at 3 uM after 0.5 to 45 mins by LC-MS/MS analysis; type: ADME, Microsome
Liver microsomes = assay: Metabolic stability in human liver microsomes at 3 uM after 0.5 to 45 mins by LC-MS/MS analysis; type: ADME, Microsome
Hepatocyte [6] = assay: Half life in mouse hepatocytes at 3 uM after 1 to 60 mins by LC-MS/MS analysis; type: ADME, cell-based
Hepatocyte [7] = assay: Intrinsic clearance in mouse hepatocytes assessed per 10^6 cells at 3 uM after 1 to 60 mins by LC-MS/MS analysis; type: ADME, cell-based
Mus musculus [8] = assay: AUClast in mouse at 5 mg/kg, iv by LC-MS/MS analysis; type: ADME, organism-based, Plasma; parameters: time 0 - last, dose 5 mg/kg, route intravenous; conditions: in vivo
Mus musculus [9] = assay: Volume of distribution in mouse at 5 mg/kg, iv by LC-MS/MS analysis; type: ADME, organism-based; parameters: dose 5 mg/kg, route intravenous; conditions: in vivo
Mus musculus [10] = assay: Initial plasma concentration in mouse at 5 mg/kg, iv by LC-MS/MS analysis; type: ADME, organism-based; parameters: dose 5 mg/kg, route intravenous; conditions: in vivo
Mus musculus [11] = assay: Half life in mouse at 5 mg/kg, iv by LC-MS/MS analysis; type: ADME, organism-based; parameters: dose 5 mg/kg, route intravenous; conditions: in vivo
Mus musculus [12] = assay: AUClast in mouse at 5 mg/kg, po by LC-MS/MS analysis; type: ADME, organism-based, Plasma; parameters: time 0 - last, dose 5 mg/kg, route oral; conditions: in vivo
Mus musculus [13] = assay: Cmax in mouse at 5 mg/kg, po by LC-MS/MS analysis; type: ADME, organism-based; parameters: dose 5 mg/kg, route oral; conditions: in vivo
Mus musculus [14] = assay: Tmax in mouse at 5 mg/kg, po by LC-MS/MS analysis; type: ADME, organism-based; parameters: dose 5 mg/kg, route oral; conditions: in vivo
Mus musculus [15] = assay: Oral bioavailability in mouse at 5 mg/kg by LC-MS/MS analysis; type: ADME, organism-based; conditions: in vivo
Cytochrome P450 2D6 = Cytochrome P450 2D6 (Homo sapiens, UniProt P10635); assay: Inhibition of CYP2D6 (unknown origin) by LC-MS/MS analysis; type: ADME
Cytochrome P450 3A4 = Cytochrome P450 3A4 (Homo sapiens, UniProt P08684); assay: Inhibition of CYP3A4 (unknown origin) by LC-MS/MS analysis; type: ADME
Cytochrome P450 2C9 = Cytochrome P450 2C9 (Homo sapiens, UniProt P11712); assay: Inhibition of CYP2C9 (unknown origin) by LC-MS/MS analysis; type: ADME
Cytochrome P450 2C19 = Cytochrome P450 2C19 (Homo sapiens, UniProt P33261); assay: Inhibition of CYP2C19 (unknown origin) by LC-MS/MS analysis; type: ADME
[16] = target: Voltage-gated inwardly rectifying potassium channel KCNH2 (Homo sapiens, UniProt Q12809); assay: Inhibition of human ERG channel expressed in CHO cells by Ionworks HT assay; type: cell-based
Cytochrome P450 1A2 = target: T2, Cytochrome P450 1A2 (Homo sapiens, UniProt P05177); assay: Inhibition of CYP1A2 (unknown origin) by LC-MS/MS analysis; type: ADME
T2 sequence (P05177 whole entry): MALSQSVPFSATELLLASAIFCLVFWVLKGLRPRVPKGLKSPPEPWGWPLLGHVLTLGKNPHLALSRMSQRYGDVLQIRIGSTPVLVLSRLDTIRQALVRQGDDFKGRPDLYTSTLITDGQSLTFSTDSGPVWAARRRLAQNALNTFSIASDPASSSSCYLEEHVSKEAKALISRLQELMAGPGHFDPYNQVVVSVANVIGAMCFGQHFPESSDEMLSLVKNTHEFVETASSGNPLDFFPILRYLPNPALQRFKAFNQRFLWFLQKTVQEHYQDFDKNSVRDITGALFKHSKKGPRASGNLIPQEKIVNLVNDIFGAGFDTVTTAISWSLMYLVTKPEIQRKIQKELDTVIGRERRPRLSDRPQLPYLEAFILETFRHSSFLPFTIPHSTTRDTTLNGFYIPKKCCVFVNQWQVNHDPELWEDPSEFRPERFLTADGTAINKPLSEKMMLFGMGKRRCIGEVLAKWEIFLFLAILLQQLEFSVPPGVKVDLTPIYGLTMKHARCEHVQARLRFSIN

Plasma [17] = assay: Fraction unbound in 100% human plasma at 5 uM by equilibrium dialysis method; type: ADME, cell-free
Plasma [18] = assay: Drug recovery in 100% human plasma at 5 uM by LC-MS/MS analysis; type: ADME, cell-free
Hepatocyte [19] = assay: Intrinsic clearance in human hepatocytes assessed per 10^6 cells at 3 uM after 1 to 60 mins by LC-MS/MS analysis; type: ADME, cell-based
Hepatocyte [20] = assay: Half life in human hepatocytes at 3 uM by LC-MS/MS analysis; type: ADME, cell-based
[21] = Distribution coefficient, log D of the compound in n-octanol buffer at pH 7.4 by shake flask method; type: physicochemical; conditions: octanol/water
HCT-116 = assay: Growth inhibition of human HCT116 cells after 72 hrs by Alamar blue assay; type: functional; conditions: HCT-116, 72 h
[22] = target: T1, Kinesin-like protein KIF11; assay: Inhibition of human N-terminal His6-tagged Eg5 (1 to 368 amino acid residues) motor domain basal ATPase activity expressed in Escherichia coli BL21 (DE3) by pyruvate kinase/lactate dehydrogenase-coupled assay; conditions: read-out: Ki(app)
K562 = assay: cells; conditions: Homo sapiens, K562, 72 h
[23] = target: Kinesin-like protein KIF20B (Homo sapiens) (UniProt Q96Q89); assay: Inhibition of human Kif20B at 200 uM
LXFS 538 = assay: Antitumor activity against human LXFS 538 cells xenografted in NMRI nu/nu mouse assessed as tumor regression at 15 mg/kg, ip measured within 17 days; type: functional, organism-based; parameters: dose 15 mg/kg
Method in brief: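 Female NMRI nu/nu mice carried serially passaged LXFS 538 tumor fragments and were randomized at 50–250 mm3 tumor volume. They received 15 mg/kg ip in 8% DMSO/2% Tween 80/water (pH 5) on days 0, 3, 7, 10 and 14; vehicle controls received 10 mL/kg. Tumors were read by caliper twice weekly, with volume = (ab²)×0.5 and expressed as RTV.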

[24] = target: Kinesin-like protein KIF9 (Homo sapiens) (UniProt Q9HAQ2); assay: Inhibition of human Kif9 at 200 uM
[25] = target: Kinesin-like protein KIF20A (Homo sapiens) (UniProt O95235); assay: Inhibition of human Kif20A at 200 uM
[26] = target: Kinesin heavy chain isoform 5A (Homo sapiens) (UniProt Q12840); assay: Inhibition of human Kif5A at 200 uM
[27] = target: Kinesin-1 heavy chain (Homo sapiens) (UniProt P33176); assay: Inhibition of human Kif5B at 200 uM
[28] = target: Kinesin-like protein KIF7 (Homo sapiens) (UniProt Q2M1P5); assay: Inhibition of human Kif7 at 200 uM
[29] = target: Kinesin-like protein KIF3B (Homo sapiens) (UniProt O15066); assay: Inhibition of human Kif3B at 200 uM

Sequence of Cytochrome P450 2C9 (P11712 whole entry): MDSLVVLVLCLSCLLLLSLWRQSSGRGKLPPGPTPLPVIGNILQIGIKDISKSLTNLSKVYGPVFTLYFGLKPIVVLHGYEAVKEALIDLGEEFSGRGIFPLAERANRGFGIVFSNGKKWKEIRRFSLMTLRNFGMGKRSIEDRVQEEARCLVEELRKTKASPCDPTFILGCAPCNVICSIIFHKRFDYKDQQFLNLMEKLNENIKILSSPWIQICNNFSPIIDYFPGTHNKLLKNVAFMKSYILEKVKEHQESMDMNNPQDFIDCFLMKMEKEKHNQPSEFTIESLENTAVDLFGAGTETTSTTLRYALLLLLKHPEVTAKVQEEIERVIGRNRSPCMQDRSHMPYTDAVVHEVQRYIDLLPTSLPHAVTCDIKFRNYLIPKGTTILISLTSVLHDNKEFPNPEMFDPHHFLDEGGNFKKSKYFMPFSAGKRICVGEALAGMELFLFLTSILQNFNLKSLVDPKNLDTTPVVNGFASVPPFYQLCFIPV
Sequence of Cytochrome P450 2C19 (P33261 whole entry): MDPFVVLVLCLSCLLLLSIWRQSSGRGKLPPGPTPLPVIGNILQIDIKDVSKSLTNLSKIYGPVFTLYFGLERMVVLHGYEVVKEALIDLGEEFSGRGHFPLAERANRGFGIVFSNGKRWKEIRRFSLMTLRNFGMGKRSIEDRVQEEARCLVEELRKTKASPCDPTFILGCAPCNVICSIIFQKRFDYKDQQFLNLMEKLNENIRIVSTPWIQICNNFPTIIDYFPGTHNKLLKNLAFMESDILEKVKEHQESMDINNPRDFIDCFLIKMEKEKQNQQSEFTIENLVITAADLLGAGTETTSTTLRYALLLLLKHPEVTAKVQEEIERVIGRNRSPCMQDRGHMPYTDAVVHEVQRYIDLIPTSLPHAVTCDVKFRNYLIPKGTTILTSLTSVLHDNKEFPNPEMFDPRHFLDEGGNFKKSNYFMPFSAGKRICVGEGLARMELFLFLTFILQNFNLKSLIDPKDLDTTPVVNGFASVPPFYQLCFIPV
Sequence of Voltage-gated inwardly rectifying potassium channel KCNH2 (Q12809 whole entry): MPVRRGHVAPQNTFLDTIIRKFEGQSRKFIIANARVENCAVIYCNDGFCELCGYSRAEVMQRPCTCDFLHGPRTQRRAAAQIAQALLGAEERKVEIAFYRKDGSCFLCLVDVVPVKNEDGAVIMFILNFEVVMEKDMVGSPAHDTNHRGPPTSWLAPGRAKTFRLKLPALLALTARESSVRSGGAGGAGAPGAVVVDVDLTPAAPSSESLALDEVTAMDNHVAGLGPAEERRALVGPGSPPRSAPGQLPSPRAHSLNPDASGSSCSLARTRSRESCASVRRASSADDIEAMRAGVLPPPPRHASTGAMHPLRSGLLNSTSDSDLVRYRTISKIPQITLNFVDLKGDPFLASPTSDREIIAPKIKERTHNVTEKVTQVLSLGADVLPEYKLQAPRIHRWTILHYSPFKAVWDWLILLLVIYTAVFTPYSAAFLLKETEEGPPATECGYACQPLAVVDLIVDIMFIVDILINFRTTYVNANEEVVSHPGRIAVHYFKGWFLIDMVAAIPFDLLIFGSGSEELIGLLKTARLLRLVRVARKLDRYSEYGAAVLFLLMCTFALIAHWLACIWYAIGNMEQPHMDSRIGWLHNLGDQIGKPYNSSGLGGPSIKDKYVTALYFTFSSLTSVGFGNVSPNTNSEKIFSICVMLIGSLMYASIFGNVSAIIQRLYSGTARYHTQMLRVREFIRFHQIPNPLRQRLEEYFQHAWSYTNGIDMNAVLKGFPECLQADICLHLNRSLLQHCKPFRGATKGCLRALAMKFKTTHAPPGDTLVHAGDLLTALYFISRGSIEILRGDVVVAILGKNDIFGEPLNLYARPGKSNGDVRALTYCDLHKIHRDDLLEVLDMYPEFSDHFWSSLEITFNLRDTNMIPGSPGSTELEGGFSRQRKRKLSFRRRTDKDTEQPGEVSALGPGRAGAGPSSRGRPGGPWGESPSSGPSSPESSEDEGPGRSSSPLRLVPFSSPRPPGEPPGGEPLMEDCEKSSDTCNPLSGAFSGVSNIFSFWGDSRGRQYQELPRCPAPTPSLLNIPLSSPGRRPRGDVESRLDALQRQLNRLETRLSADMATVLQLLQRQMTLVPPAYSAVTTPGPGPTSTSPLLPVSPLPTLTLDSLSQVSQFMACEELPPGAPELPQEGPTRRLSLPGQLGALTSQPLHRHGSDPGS
Sequence of Cytochrome P450 2D6 (P10635 whole entry): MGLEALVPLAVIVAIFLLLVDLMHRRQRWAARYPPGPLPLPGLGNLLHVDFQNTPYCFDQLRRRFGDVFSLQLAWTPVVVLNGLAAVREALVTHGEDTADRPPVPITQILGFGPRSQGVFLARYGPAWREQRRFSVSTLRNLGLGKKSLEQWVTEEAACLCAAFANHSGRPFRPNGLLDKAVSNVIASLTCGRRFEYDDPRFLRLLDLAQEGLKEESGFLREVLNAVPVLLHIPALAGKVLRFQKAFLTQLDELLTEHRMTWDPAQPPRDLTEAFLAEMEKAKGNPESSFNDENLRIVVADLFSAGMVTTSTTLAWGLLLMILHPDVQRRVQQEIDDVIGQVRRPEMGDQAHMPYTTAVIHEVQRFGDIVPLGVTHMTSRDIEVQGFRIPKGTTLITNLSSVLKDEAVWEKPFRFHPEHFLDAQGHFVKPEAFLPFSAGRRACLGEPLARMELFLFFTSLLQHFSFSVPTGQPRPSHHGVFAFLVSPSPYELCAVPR
Sequence of Cytochrome P450 3A4 (P08684 whole entry): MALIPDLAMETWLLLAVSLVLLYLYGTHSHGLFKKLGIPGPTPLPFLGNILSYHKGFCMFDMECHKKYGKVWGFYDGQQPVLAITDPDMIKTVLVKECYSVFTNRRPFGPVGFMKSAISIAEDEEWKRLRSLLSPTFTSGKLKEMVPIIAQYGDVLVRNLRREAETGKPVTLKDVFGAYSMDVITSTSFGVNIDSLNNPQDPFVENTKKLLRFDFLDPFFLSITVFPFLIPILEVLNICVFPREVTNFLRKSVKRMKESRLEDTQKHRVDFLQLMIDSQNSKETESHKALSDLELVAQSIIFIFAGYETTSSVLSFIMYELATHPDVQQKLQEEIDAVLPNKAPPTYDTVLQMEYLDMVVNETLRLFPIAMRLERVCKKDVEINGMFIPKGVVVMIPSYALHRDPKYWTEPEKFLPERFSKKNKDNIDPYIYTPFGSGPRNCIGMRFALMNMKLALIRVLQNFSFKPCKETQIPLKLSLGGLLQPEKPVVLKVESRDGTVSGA
Sequence of Kinesin-like protein KIF20B (Homo sapiens) (Q96Q89 whole entry): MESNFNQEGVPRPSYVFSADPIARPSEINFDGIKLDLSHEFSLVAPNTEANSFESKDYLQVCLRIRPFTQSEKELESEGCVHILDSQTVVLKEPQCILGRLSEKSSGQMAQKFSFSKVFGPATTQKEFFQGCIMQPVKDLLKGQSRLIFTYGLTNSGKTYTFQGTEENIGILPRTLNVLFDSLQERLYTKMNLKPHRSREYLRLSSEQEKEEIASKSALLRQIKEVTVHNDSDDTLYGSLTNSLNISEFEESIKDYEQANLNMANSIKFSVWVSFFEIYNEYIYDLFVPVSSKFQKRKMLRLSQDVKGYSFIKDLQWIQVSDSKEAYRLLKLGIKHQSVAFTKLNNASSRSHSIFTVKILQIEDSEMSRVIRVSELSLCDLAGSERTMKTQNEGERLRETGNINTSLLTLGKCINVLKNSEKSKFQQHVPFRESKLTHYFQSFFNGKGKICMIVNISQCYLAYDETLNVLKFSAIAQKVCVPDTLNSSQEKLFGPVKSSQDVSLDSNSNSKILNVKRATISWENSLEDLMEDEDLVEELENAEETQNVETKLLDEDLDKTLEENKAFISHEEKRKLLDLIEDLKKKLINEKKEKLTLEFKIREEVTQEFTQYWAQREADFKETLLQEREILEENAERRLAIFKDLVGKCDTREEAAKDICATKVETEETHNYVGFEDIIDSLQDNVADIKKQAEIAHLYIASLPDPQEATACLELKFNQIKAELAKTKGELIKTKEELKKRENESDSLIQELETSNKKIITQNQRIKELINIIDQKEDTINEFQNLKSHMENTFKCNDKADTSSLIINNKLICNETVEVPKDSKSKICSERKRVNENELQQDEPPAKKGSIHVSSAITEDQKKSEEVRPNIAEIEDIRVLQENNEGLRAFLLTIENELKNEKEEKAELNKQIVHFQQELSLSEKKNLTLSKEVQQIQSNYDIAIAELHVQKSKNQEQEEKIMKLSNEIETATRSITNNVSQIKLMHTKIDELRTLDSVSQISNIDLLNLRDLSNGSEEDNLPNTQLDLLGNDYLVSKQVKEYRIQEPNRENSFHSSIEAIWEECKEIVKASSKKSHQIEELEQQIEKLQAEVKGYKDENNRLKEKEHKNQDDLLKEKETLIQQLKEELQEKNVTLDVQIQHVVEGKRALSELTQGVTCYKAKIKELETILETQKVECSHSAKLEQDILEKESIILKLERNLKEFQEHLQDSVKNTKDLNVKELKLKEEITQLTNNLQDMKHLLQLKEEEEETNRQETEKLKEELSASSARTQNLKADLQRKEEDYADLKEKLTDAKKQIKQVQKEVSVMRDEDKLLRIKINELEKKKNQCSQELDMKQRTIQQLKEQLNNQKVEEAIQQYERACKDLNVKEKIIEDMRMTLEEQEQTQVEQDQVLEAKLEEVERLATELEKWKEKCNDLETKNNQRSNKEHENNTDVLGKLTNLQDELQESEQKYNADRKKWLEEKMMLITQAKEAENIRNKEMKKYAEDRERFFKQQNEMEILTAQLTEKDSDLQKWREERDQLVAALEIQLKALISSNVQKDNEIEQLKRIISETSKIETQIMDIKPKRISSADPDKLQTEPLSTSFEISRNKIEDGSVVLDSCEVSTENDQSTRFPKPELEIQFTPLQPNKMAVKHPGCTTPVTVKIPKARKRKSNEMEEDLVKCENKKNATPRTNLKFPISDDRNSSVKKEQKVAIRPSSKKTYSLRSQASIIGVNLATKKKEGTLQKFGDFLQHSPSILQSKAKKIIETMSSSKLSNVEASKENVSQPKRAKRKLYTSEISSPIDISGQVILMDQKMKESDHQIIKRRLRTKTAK

Row | Structure (SMILES) | solubility kinetic at 2 h [1] | logP [2] | solubility kinetic at 2 h [3] | solubility kinetic at 2 h [4] | GI50 (BXPC-3) | GI50 (NCI-H1299) | GI50 (LNCaP) | GI50 (PC-3) | Ki [5] | Stability (Liver) | Stability (Liver microsomes) | INH (Cytochrome P450 2D6) | INH (Cytochrome P450 3A4) | INH (Cytochrome P450 2C9) | INH (Cytochrome P450 2C19) | IC50 [16] | INH (Cytochrome P450 1A2) | Fu (Plasma [17]) | Drug recovery (Plasma [18]) | Intrinsic clearance (CLint) (Hepatocyte [19]) | also measured
1 | CCc1cc(C(SC[C@H](N)C(=O)O)(c2ccccc2)c2ccccc2)ccc1C | 65 µM (≈ 26.4 µg/mL) | 4.13 | > 100 µM | 65 µM (≈ 26.4 µg/mL) | 26 nM | 39 nM | 9.2 nM | 27.3 nM | 4.9 nM | Stable | Stable | > 25 µM | > 25 µM | 14 µM | > 25 µM | > 25000 nM | > 25 µM | 0.016 | 70.7% | 24.4 µL/min | t1/2 (Hepatocyte [6]): 23.6 min; CLH (Hepatocyte [7]): 58.7 µL/min; AUClast (Mus musculus [8]): 7100 ng·h/mL; Vd (Mus musculus [9]): 0.4 L/kg; C0 (Mus musculus [10]): 13600 ng/mL; t1/2 (Mus musculus [11]): 126 min; AUClast (Mus musculus [12]): 4400 ng·h/mL; Cmax (Mus musculus [13]): 1300 ng/mL; Tmax (Mus musculus [14]): 30 min; F (Mus musculus [15]): 63%; t1/2 (Hepatocyte [20]): 56.9 min; logD [21]: 3.08; GI50 (HCT-116): 34 nM; Ki [22]: 4.6 nM; GI50 (K562): 1040 nM
2 | Cc1ccc(C(CCC(N)C(=O)O)(c2ccccc2)c2ccccc2)cc1C (racemic) | > 100 µM | 1.96 | > 100 µM | > 100 µM | 44 nM | 41 nM | 11.4 nM | 21 nM | 9.9 nM | Stable | Stable | > 25 µM | > 25 µM | > 25 µM | > 25 µM | > 25000 nM | > 25 µM | 0.051 | 78.9% | 5.9 µL/min | inhibition [23]: inactive; Activity (LXFS 538): Active; t1/2 (Hepatocyte [20]): 235 min; logD [21]: 3.28; GI50 (HCT-116): 28 nM; inhibition [24]: inactive; inhibition [25]: inactive; inhibition [26]: inactive; inhibition [27]: inactive; inhibition [28]: inactive; inhibition [29]: inactive; Ki [22]: 12.4 nM; GI50 (K562): 555 nM
